Activity calls are given as the source filed them. The calls are words filed in the database; no cut-off is given here.
Key:
[1] = Cytotoxicity against human HeLaS3 cells after 24 to 72 hrs by MTT assay; format: functional, cell-based; settings: HeLa S3
Procedure, shortened: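 Growth inhibition of HeLa S-3 cells measured by MTT assay; IC50 taken as the drug concentration inhibiting cell growth by 50%. Values are mean ± S.D. of four independent experiments, each run in triplicate.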

HeLa S3 [2] = assay: Induction of apoptosis in human HeLaS3 cells assessed as chromatin condensation at 150 to 1000 nM after 48 hrs using Hoechst 33342 staining by confocal laser microscopic analysis; format: functional, cell-based
Procedure, shortened: (§1)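 HeLa S-3 cells treated with 0, 150, 300 or 1000 nM for 48 h, then nuclei stained with Hoechst 33342 and examined by fluorescence microscopy for chromatin condensation and fragmented nuclei.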

HeLa S3 [3] = assay: Induction of apoptosis in human HeLaS3 cells assessed as fragmented nuclei at 150 to 1000 nM after 48 hrs using Hoechst 33342 staining by confocal laser microscopic analysis; format: functional, cell-based; procedure, shortened: as §1
HeLa S3 [4] = assay: Induction of apoptosis in human HeLaS3 cells assessed as DNA fragmentation at 150 to 1000 nM after 48 hrs by electrophoresis analysis; format: functional, cell-based
Procedure, shortened: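 HeLa S-3 cells exposed to 0–1000 nM for 48 h; genomic DNA extracted and run on a 2% agarose gel next to a 100 bp ladder to look for fragmentation.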

HeLa S3 [5] = assay: Induction of apoptosis in human HeLaS3 cells assessed as increase of activated caspase 3 level by Western blot analysis; format: functional, cell-based; settings: TDE = time-dependent effect
Procedure, shortened: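 Cleaved caspase-3 detected by Western blot of HeLa S-3 cell extracts after 6, 12, 24 or 48 h treatment; untreated extract as control, β-actin as loading control.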

Homo sapiens [6] = species: Homo sapiens; assay: Binding affinity to enolase in human HeLaS3 whole cell extract by MALDI/TOF-MS nalaysis
Homo sapiens [7] = species: Homo sapiens; assay: Binding affinity to alpha-tubulin in human HeLaS3 whole cell extract by MALDI/TOF-MS nalaysis
[8] = Cell cycle arrest in human HeLaS3 cells assessed as accumulation at S phase at 150 nM after 12 hrs using propidium iodide staining by flow cytometry (reference value: 19.62%); settings: HeLa S3
[9] = Cell cycle arrest in human HeLaS3 cells assessed as accumulation at S phase at 150 nM after 24 hrs using propidium iodide staining by flow cytometry (reference value: 19.62%); settings: HeLa S3
[10] = Cell cycle arrest in human HeLaS3 cells assessed as accumulation at S phase at 150 nM after 36 hrs using propidium iodide staining by flow cytometry (reference value: 19.62%); settings: HeLa S3
[11] = Cell cycle arrest in human HeLaS3 cells assessed as accumulation at S phase at 150 nM after 48 hrs using propidium iodide staining by flow cytometry (reference value: 19.62%); settings: HeLa S3
[12] = Cell cycle arrest in human HeLaS3 cells assessed as accumulation at G1 phase at 150 nM after 12 hrs using propidium iodide staining by flow cytometry (reference value: 56.42%); settings: HeLa S3
[13] = Cell cycle arrest in human HeLaS3 cells assessed as accumulation at G1 phase at 150 nM after 24 hrs using propidium iodide staining by flow cytometry (reference value: 56.42%); settings: HeLa S3
[14] = Cell cycle arrest in human HeLaS3 cells assessed as accumulation at G1 phase at 150 nM after 36 hrs using propidium iodide staining by flow cytometry (reference value: 56.42%); settings: HeLa S3
[15] = Cell cycle arrest in human HeLaS3 cells assessed as accumulation at G1 phase at 150 nM after 48 hrs using propidium iodide staining by flow cytometry (reference value: 56.42%); settings: HeLa S3
[16] = Cell cycle arrest in human HeLaS3 cells assessed as accumulation at G2/M phase at 150 nM after 12 hrs using propidium iodide staining by flow cytometry (reference value: 22.45%); settings: HeLa S3
[17] = Cell cycle arrest in human HeLaS3 cells assessed as accumulation at G2/M phase at 150 nM after 24 hrs using propidium iodide staining by flow cytometry (reference value: 22.45%); settings: HeLa S3
[18] = Cell cycle arrest in human HeLaS3 cells assessed as accumulation at G2/M phase at 150 nM after 36 hrs using propidium iodide staining by flow cytometry (reference value: 22.45%); settings: HeLa S3
[19] = Cell cycle arrest in human HeLaS3 cells assessed as accumulation at G2/M phase at 150 nM after 48 hrs using propidium iodide staining by flow cytometry (reference value: 22.45%); settings: HeLa S3
[20] = Cell cycle arrest in human HeLaS3 cells assessed as accumulation at sub-G1 phase at 150 nM after 12 hrs using propidium iodide staining by flow cytometry (reference value: 1.51%); settings: HeLa S3
[21] = Cell cycle arrest in human HeLaS3 cells assessed as accumulation at sub-G1 phase at 150 nM after 24 hrs using propidium iodide staining by flow cytometry (reference value: 1.51%); settings: HeLa S3
[22] = Cell cycle arrest in human HeLaS3 cells assessed as accumulation at sub-G1 phase at 150 nM after 36 hrs using propidium iodide staining by flow cytometry (reference value: 1.51%); settings: HeLa S3
[23] = Cell cycle arrest in human HeLaS3 cells assessed as accumulation at sub-G1 phase at 150 nM after 48 hrs using propidium iodide staining by flow cytometry (reference value: 1.51%); settings: HeLa S3

For `c1ccc(Oc2cccc(CNc3cc4c(cn3)[nH]c3ccccc34)c2)cc1`, the IC50 [1] was 0.074 µM, the Activity (HeLa S3 [2]) was “Active” and the Activity (HeLa S3 [3]) was “Active”. For the same molecule, the Activity (HeLa S3 [4]) was “Active”, the Activity (HeLa S3 [5]) was “tde” and the Activity (Homo sapiens [6]) was “Active”. For the same molecule, the Activity (Homo sapiens [7]) was “Active”, the Activity [8] was 15.4% and the Activity [9] was 15.9%. For the same molecule, the Activity [10] was 15.6%, the Activity [11] was 20.2% and the Activity [12] was 8.4%. For the same molecule, the Activity [13] was 21.2%, the Activity [14] was 19% and the Activity [15] was 18.4%. It also gave an Activity [16] of 65.9%, an Activity [17] of 30% and an Activity [18] of 19.2%. It also gave an Activity [19] of 9.52%, an Activity [20] of 9.72% and an Activity [21] of 32.7%. The Activity [22] was 43.5% and the Activity [23] was 50.1%.

With `Oc1ccccc1CNc1nccc2c1[nH]c1ccccc12` the IC50 [1] was 19 µM.

`FC(F)(F)c1ccc(CNc2cc3c(cn2)[nH]c2ccccc23)cc1` gave an IC50 [1] of 47 µM.

Work on `Clc1cccc(CNc2cc3c(cn2)[nH]c2ccccc23)c1` yielded an IC50 [1] of 0.83 µM.

`COc1cccc(CNc2cc3c(cn2)[nH]c2ccccc23)c1OC` gave an IC50 [1] of 3.2 µM.

For `c1ccc(CNc2nccc3c2[nH]c2ccccc23)cc1`, the IC50 [1] was 24 µM.

Molecule `COc1cccc(OC)c1CNc1cc2c(cn1)[nH]c1ccccc12` has an IC50 [1] of 2.3 µM.

Work on `c1ccc(Oc2cccc(CNc3nccc4c3[nH]c3ccccc34)c2)cc1` yielded an IC50 [1] of 2.3 µM.

In the case of `Clc1ccccc1CNc1cc2c(cn1)[nH]c1ccccc12`, the IC50 [1] is reported as 1 µM.

Work on `O=[N+]([O-])c1ccccc1CNc1cc2c(cn1)[nH]c1ccccc12` yielded an IC50 [1] of 14 µM.

For `Clc1cccc(CNc2nccc3c2[nH]c2ccccc23)c1`, the IC50 [1] was 20 µM.

`COc1ccc(OC)c(CNc2cc3c(cn2)[nH]c2ccccc23)c1` showed an IC50 [1] of 6.1 µM.

In the case of `O=[N+]([O-])c1cccc(CNc2cc3c(cn2)[nH]c2ccccc23)c1`, the IC50 [1] is reported as > 30 µM.

In the case of `Oc1ccc(CNc2cc3c(cn2)[nH]c2ccccc23)cc1`, the IC50 [1] is reported as 1.7 µM.

For `Cc1cccc(CNc2nccc3c2[nH]c2ccccc23)c1`, the IC50 [1] was 22 µM.

With `c1ccc(-c2ccccc2CNc2cc3c(cn2)[nH]c2ccccc23)cc1` the IC50 [1] was 3 µM.

With `c1ccc(COc2cccc(CNc3cc4c(cn3)[nH]c3ccccc34)c2)cc1` the IC50 [1] was 0.38 µM.

For `COc1cccc(CNc2cc3c(cn2)[nH]c2ccccc23)c1`, the IC50 [1] was 0.79 µM.

For `COc1ccc(CNc2cc3c(cn2)[nH]c2ccccc23)cc1OC`, the IC50 [1] was > 100 µM.

With `COc1ccc(CNc2cc3c(cn2)[nH]c2ccccc23)c(OC)c1OC` the IC50 [1] was 4 µM.

In the case of `Clc1ccccc1CNc1nccc2c1[nH]c1ccccc12`, the IC50 [1] is reported as 19 µM.

`Oc1ccccc1CNc1cc2c(cn1)[nH]c1ccccc12` showed an IC50 [1] of 28 µM.

Work on `Clc1ccc(CNc2nccc3c2[nH]c2ccccc23)cc1` yielded an IC50 [1] of 18 µM.

In the case of `c1ccc(-c2ccc(CNc3cc4c(cn3)[nH]c3ccccc34)cc2)cc1`, the IC50 [1] is reported as > 30 µM.

Work on `Clc1ccc(CNc2nccc3c2[nH]c2ccccc23)cc1Cl` yielded an IC50 [1] of 20 µM.

For `FC(F)(F)c1cccc(CNc2cc3c(cn2)[nH]c2ccccc23)c1`, the IC50 [1] was 3.1 µM.

In the case of `COc1cc(CNc2cc3c(cn2)[nH]c2ccccc23)cc(OC)c1OC`, the IC50 [1] is reported as 0.22 µM.

`Cc1ccccc1CNc1cc2c(cn1)[nH]c1ccccc12` showed an IC50 [1] of 0.3 µM.

`Cc1ccc(CNc2nccc3c2[nH]c2ccccc23)cc1` showed an IC50 [1] of 26 µM.

For `c1ccc(Oc2ccc(CNc3nccc4c3[nH]c3ccccc34)cc2)cc1`, the IC50 [1] was 15 µM.

Molecule `Cc1cccc(CNc2cc3c(cn2)[nH]c2ccccc23)c1` has an IC50 [1] of 0.21 µM.

Work on `COc1cc(CNc2cc3c(cn2)[nH]c2ccccc23)cc(OC)c1` yielded an IC50 [1] of 1.7 µM.

`COc1ccc(CNc2cc3c(cn2)[nH]c2ccccc23)c(OC)c1` gave an IC50 [1] of 4.8 µM.

Work on `Oc1cccc(CNc2cc3c(cn2)[nH]c2ccccc23)c1` yielded an IC50 [1] of 0.92 µM.

`COc1ccc(CNc2cc3c(cn2)[nH]c2ccccc23)cc1` gave an IC50 [1] of 20 µM.

In the case of `Cc1ccccc1CNc1nccc2c1[nH]c1ccccc12`, the IC50 [1] is reported as 13 µM.

Molecule `FC(F)(F)c1ccccc1CNc1cc2c(cn1)[nH]c1ccccc12` has an IC50 [1] of 6.7 µM.

Work on `c1ccc(Oc2ccc(CNc3cc4c(cn3)[nH]c3ccccc34)cc2)cc1` yielded an IC50 [1] of 1.2 µM.

In the case of `COc1ccc(CNc2nccc3c2[nH]c2ccccc23)cc1`, the IC50 [1] is reported as 22 µM.

`c1ccc(CNc2cc3c(cn2)[nH]c2ccccc23)cc1` showed an IC50 [1] of 0.11 µM.

In the case of `COc1ccccc1CNc1cc2c(cn1)[nH]c1ccccc12`, the IC50 [1] is reported as 0.8 µM.

With `COc1ccccc1CNc1nccc2c1[nH]c1ccccc12` the IC50 [1] was 15 µM.

With `Cc1ccc(CNc2cc3c(cn2)[nH]c2ccccc23)cc1` the IC50 [1] was 6.2 µM.

For `Clc1ccc(CNc2cc3c(cn2)[nH]c2ccccc23)cc1`, the IC50 [1] was 6.1 µM.

With `COc1cccc(CNc2nccc3c2[nH]c2ccccc23)c1` the IC50 [1] was 24 µM.

From ChEMBL document CHEMBL1806388, “3-(3-Phenoxybenzyl)amino-β-carboline: a novel antitumor drug targeting α-tubulin” (Bioorg Med Chem Lett, 2011)
